Experimental data reported in ChEMBL document CHEMBL1136371, “The design of 8,8-dimethyl[1,6]naphthyridines as potential anticonvulsant agents” (Bioorg Med Chem Lett, 2003).

How the values were obtained:
Rattus norvegicus [1] = species: Rattus norvegicus; assay: Binding affinity at [3H]SB-204269 binding site expressed as pKi; assay type: functional
Procedure, shortened: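 Radioligand binding with [3H]SB-204269, reported as pKi. All determinations run in triplicate.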

Rattus norvegicus [2] = assay: Anticonvulsant activity by using rat MEST test at 2 mg/kg p.o. 2 hr post-dose; assay type: functional; settings: route oral
Procedure, shortened: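 Rat maximal electroshock seizure threshold (MEST) test. Oral dosing at 2 mg/kg, doses as free base; reference anticonvulsant given at 2.5 mg/kg p.o. Seizure threshold read 2 h post-dose as % increase versus vehicle-treated controls. Significance by Litchfield–Wilcoxon analysis.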

Rattus norvegicus [3] = species: Rattus norvegicus; assay: Compound tested for its ability to protect rat from hindlimb tonic seizures following a shock by using ALLFITrd quo; assay type: functional
Procedure, shortened: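 Rat supraMES model. Oral doses of 1, 10 and 30 mg/kg. At 4 h post-dose, a single corneal-electrode shock of 180 mA lasting 0.3 s was given. Protection from hindlimb tonic seizures was scored against control, and ED50 was derived by ALLFIT fitting.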

[4] = Oral bioavailability; assay type: ADME, organism-based; settings: rat, in vivo
Procedure, shortened: (§1)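 Rat pharmacokinetics after iv and po administration. Oral bioavailability (Fpo) was measured with oral dosing at 2 mg/kg, and blood clearance (CLb) in mL/min/kg.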

[5] = Oral bioavailability in rat; assay type: ADME, organism-based; settings: in vivo; procedure, shortened: as §1
[6] = Oral bioavailability at the dose of 2 mg/kg in rat; assay type: ADME, organism-based; settings: in vivo; procedure, shortened: as §1
[7] = Plasma clearance was determined; assay type: ADME, organism-based; settings: rat

| Compound | Log Ki (Rattus norvegicus [1]) | Increase (Rattus norvegicus [2]) [%] | other results |
| --- | --- | --- | --- |
| CC(C)Oc1ccc(C(=O)Nc2cnc3c(c2)CNCC3(C)C)cc1C(F)(F)F | -8.4 | 15 | – |
| CC(=O)c1ccc2c(c1)[C@H](NC(=O)c1ccc(F)cc1)[C@@H](O)C(C)(C)O2 [CARABERSAT] | – | 120 | ED50 (Rattus norvegicus [3]): 6.3 mg/kg |
| COc1ccc(C(=O)Nc2cnc3c(c2)CNCC3(C)C)cc1Br | -8.7 | 260 | – |
| COc1ccc(C(=O)Nc2cnc3c(c2)CN(C)CC3(C)C)cc1C(F)(F)F | -8.8 | 570 | bioavailability [4]: 20% |
| COc1ccc(C(=O)Nc2cnc3c(c2)CN(C)CC3(C)C)cc1F | -7.3 | – | – |
| COc1ccc(C(=O)Nc2cnc3c(c2)CNCC3(C)C)cc1Cl | -8.1 | 260 | – |
| CCOc1ccc(C(=O)Nc2cnc3c(c2)CN(C)CC3(C)C)cc1C(F)(F)F | -8.5 | 310 | – |
| COc1ccc(C(=O)Nc2cnc3c(c2)CNCC3(C)C)cc1F | -7.2 | – | – |
| CCOc1ccc(C(=O)Nc2cnc3c(c2)CNCC3(C)C)cc1C(F)(F)F | -8.6 | 80 | – |
| COc1ccc(C(=O)Nc2cnc3c(c2)CN(C)CC3(C)C)cc1Cl | -8.5 | 380 | – |
| CN1Cc2cc(NC(=O)c3ccccc3)cnc2C(C)(C)C1 | -6.2 | 3 | – |
| COc1ccc(C(=O)Nc2ccc3c(c2)CN(C)CC3)cc1C(F)(F)F | -8.9 | – | bioavailability [5]: 2% |
| COc1ccc(C(=O)Nc2cnc3c(c2)CNCC3(C)C)cc1C(F)(F)F | -8.7 | 260 | bioavailability [6]: > 50%; ED50 (Rattus norvegicus [3]): 3.9 mg/kg; clearance [7]: 30 mL/min/kg |
| COc1ccc(C(=O)Nc2cnc3c(c2)CN(C)CC3(C)C)cc1Br | -8.6 | 210 | – |
| COc1ccc(C(=O)Nc2cnc3c(c2)CN(C)CC3(C)C)cc1C#N | -7.3 | 110 | – |
